From ChEMBL document CHEMBL2429791, “Preparation of asymmetric urea derivatives that target prostate-specific membrane antigen for SPECT imaging” (J Med Chem, 2013) come the findings set out here.

Molecules are shown by their SMILES.

Data set [1] deals with Nucleic Acid. Briefly: Ratio of drug level in human LNCAP cells xenografted in C.B.-17/Icr +/+ Jcl mouse to muscle of C.B.-17/Icr +/+ Jcl mouse xenografted with human LNCAP and PC3 cells at 25.9 MBq, iv after 3 hrs. It counts as ADME, organism-based. The conditions noted are these: in vivo. In short, it runs like this: (§1)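 Tumor-to-blood and tumor-to-muscle ratios were calculated from %ID/g values in ¹²⁵I-tracer biodistribution in LNCaP/PC-3 xenografted mice. Tail-vein dosing, n=4 per time point, sacrifice at 2 min, 30 min, 1, 3 or 6 h.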
On the technique in general: In xenograft studies the graft and the host belong to different species.

Data set [2] deals with Blood. Briefly: Biodistribution in blood of C.B.-17/Icr scid/scid Jcl mouse xenografted with human LNCAP and PC3 cells at 25.9 MBq, iv after 30 mins. The data set is classed as ADME, organism-based. Conditions: in vivo, 0.5 h; call rule not given here.
Data set [3] has as its system Lung. Nature of the data set: Biodistribution in lung of C.B.-17/Icr +/+ Jcl mouse xenografted with human LNCAP and PC3 cells at 25.9 MBq, iv after 3 hrs. The data set is classed as ADME, organism-based. Conditions: in vivo. In short, it runs like this: (§2)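 Radioiodinated (¹²⁵I) tracer given by tail-vein injection to mice bearing LNCaP (left shoulder) and PC-3 (right shoulder) xenografts, 22–24 g, grown to about 5–10 mm. Groups of n=4 were decapitated at 2 min, 30 min, 1 h, 3 h or 6 h. Tissues were weighed and counted, and uptake was expressed as %ID/g (mean ± SD).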

Data set [4] relates to Muscle tissue. Briefly: Biodistribution in muscle of C.B.-17/Icr +/+ Jcl mouse xenografted with human LNCAP and PC3 cells at 25.9 MBq, iv after 3 hrs. Conditions: in vivo. It counts as ADME, organism-based. In a few lines:
as §2

Data set [5] relates to Nucleic Acid. Nature of the data set: Ratio of drug level in human LNCAP cells xenografted in C.B.-17/Icr +/+ Jcl mouse to muscle of C.B.-17/Icr +/+ Jcl mouse xenografted with human LNCAP and PC3 cells at 25.9 MBq, iv after 2 mins. The data set is classed as ADME, organism-based. Conditions: in vivo. In a few lines:
as §1

Data set [6] can be described thus: Ratio of drug level in human PC3 cells xenografted in C.B.-17/Icr +/+ Jcl mouse to blood of C.B.-17/Icr +/+ Jcl mouse xenografted with human LNCAP and PC3 cells at 25.9 MBq, iv after 30 mins. The data set is classed as ADME, organism-based. Conditions: PC3 tumour xenograft relative to blood. In short, it runs like this: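 Mice (22–24 g) carried PC-3 (right shoulder) and LNCaP (left shoulder) tumors, raised by injecting 1–5 × 10⁶ cells in 1:1 PBS/Matrigel and used at about 5–10 mm diameter. [¹²⁵I]-tracer was given via the tail vein, n=4 per time point, and mice were decapitated at 2 min, 30 min, 1, 3 or 6 h. Tissues were weighed and γ-counted as %ID/g. Tumor/blood and tumor/muscle ratios were taken from %ID/g, mean ± SD.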

Data set [7] deals with Spleen. Nature of the data set: Biodistribution in spleen of C.B.-17/Icr scid/scid Jcl mouse xenografted with human LNCAP and PC3 cells at 25.9 MBq, iv after 30 mins. The data set is classed as ADME, organism-based. Conditions: in vivo, 0.5 h.
In data set [8] the test system is PC-3. Nature of the data set: Biodistribution in PC3 cells in C.B.-17/Icr +/+ Jcl mouse xenografted with human LNCAP and PC3 cells at 25.9 MBq, iv after 2 mins. The data set is classed as ADME, organism-based. The conditions noted are these: in vivo. In short, it runs like this:
(§3)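 ¹²⁵I-labelled tracer given iv by tail vein to mice (22–24 g) bearing LNCaP (left shoulder) and PC-3 (right shoulder) xenografts of about 5–10 mm, grown from 1–5 × 10⁶ cells in 1:1 Matrigel. n=4 per time point; decapitated at 2 min, 30 min, 1, 3, 6 h. Tissues weighed and counted; uptake as %ID/g, mean ± SD.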

The test system of data set [9] is Serum. Briefly: Drug degradation in C.B.-17/Icr +/+ Jcl mouse serum after 18 hrs. The data set is classed as ADME, cell-free. In short, it runs like this:
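Serum came from heart blood of isoflurane-anesthetized male C.B.-17/Icr +/+ mice (20–22 g), centrifuged at 1,500 × g and stored at −80 °C. ¹²⁵I tracer was incubated in serum at 37 °C, then methanol was added. The sample was centrifuged at 5,000 × g, passed through a 0.45 μm filter, and analyzed by radio-HPLC for intact tracer versus degradation peaks.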

The subject of data set [10] is Kidney. Briefly: Biodistribution in kidney of C.B.-17/Icr +/+ Jcl mouse xenografted with human LNCAP and PC3 cells at 25.9 MBq, iv after 30 mins in presence of 2-PMPA. It counts as ADME, organism-based. The conditions noted are these: in vivo, 0.5 h. In short, it runs like this:
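Blocking study: ¹²⁵I-labelled tracer coinjected iv by tail vein with 2-PMPA (50 mg/kg) in LNCaP/PC-3 xenograft-bearing mice (22–24 g). Mice decapitated 30 min after injection; tissues weighed and counted; uptake as %ID/g.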

Data set [11] relates to Spleen. Briefly: Biodistribution in spleen of C.B.-17/Icr +/+ Jcl mouse xenografted with human LNCAP and PC3 cells at 25.9 MBq, iv after 3 hrs. It counts as ADME, organism-based. Conditions: in vivo. In short, it runs like this:
as §2

For data set [12], the system named is Liver. Nature of the data set: Biodistribution in liver of C.B.-17/Icr […] Jcl mouse xenografted with human LNCAP and PC3 cells at 25.9 MBq, iv after 2 mins. It counts as ADME, organism-based. The conditions noted are these: in vivo. In a few lines: as §3
A short description of data set [13]: Distribution coefficient, log D of the compound. The data set is classed as physicochemical. The conditions noted are these: octanol/water.
In data set [14] the test system is Intestine. Briefly: Biodistribution in intestine of C.B.-17/Icr +/+ Jcl mouse xenografted with human LNCAP and PC3 cells at 25.9 MBq, iv after 1 hr. The data set is classed as ADME, organism-based. The conditions noted are these: in vivo. In a few lines:
as §3

Data set [15] is described as follows: Ratio of drug level in human LNCAP cells xenografted in C.B.-17/Icr +/+ Jcl mouse to blood of C.B.-17/Icr +/+ Jcl mouse xenografted with human LNCAP and PC3 cells at 25.9 MBq, iv after 1 hr. The data set is classed as ADME, organism-based. The conditions noted are these: LNCAP tumour xenograft relative to blood. In a few lines: as §1
For data set [16], the system named is Heart. Briefly: Biodistribution in heart of C.B.-17/Icr +/+ Jcl mouse xenografted with human LNCAP and PC3 cells at 25.9 MBq, iv after 30 mins. It counts as ADME, organism-based. Conditions: in vivo, 0.5 h. In short, it runs like this:
as §3

For data set [17], the system named is Muscle tissue. Briefly: Biodistribution in muscle of C.B.-17/Icr +/+ Jcl mouse xenografted with human LNCAP and PC3 cells at 25.9 MBq, iv after 2 mins. It counts as ADME, organism-based. The conditions noted are these: in vivo. In short, it runs like this: as §2
Data set [18] deals with Muscle tissue. Briefly: Biodistribution in muscle of C.B.-17/Icr +/+ Jcl mouse xenografted with human LNCAP and PC3 cells at 25.9 MBq, iv after 1 hr. The data set is classed as ADME, organism-based. Conditions: in vivo. In a few lines:
as §2

Data set [19] deals with Lung. Nature of the data set: Biodistribution in lung of C.B.-17/Icr +/+ Jcl mouse xenografted with human LNCAP and PC3 cells at 25.9 MBq, iv after 6 hrs. The data set is classed as ADME, organism-based. The conditions noted are these: in vivo. In short, it runs like this:
as §2

The target of data set [20] is Glutamate carboxypeptidase 2 (Homo sapiens, UniProt Q04609). Nature of the data set: Binding affinity to PSMA in human LNCaP cells after 1 hr by gamma counting. The data set is classed as cell-based. In short, it runs like this: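 LNCaP cells plated at 4 × 10⁵ cells/well and grown 48 h (37 °C/5% CO₂), then washed with RPMI 1640 containing 0.5% BSA. Saturation binding used ¹²⁵I-labelled ligand (specific activity 81.4 kBq/nmol), 1 h at 37 °C; nonspecific binding measured with 100 µM non-radioactive iodinated compound. Cells washed, lysed in 0.2 N NaOH, gamma-counted; Kd from Scatchard plots.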
Chain of Glutamate carboxypeptidase 2 (Q04609 whole entry): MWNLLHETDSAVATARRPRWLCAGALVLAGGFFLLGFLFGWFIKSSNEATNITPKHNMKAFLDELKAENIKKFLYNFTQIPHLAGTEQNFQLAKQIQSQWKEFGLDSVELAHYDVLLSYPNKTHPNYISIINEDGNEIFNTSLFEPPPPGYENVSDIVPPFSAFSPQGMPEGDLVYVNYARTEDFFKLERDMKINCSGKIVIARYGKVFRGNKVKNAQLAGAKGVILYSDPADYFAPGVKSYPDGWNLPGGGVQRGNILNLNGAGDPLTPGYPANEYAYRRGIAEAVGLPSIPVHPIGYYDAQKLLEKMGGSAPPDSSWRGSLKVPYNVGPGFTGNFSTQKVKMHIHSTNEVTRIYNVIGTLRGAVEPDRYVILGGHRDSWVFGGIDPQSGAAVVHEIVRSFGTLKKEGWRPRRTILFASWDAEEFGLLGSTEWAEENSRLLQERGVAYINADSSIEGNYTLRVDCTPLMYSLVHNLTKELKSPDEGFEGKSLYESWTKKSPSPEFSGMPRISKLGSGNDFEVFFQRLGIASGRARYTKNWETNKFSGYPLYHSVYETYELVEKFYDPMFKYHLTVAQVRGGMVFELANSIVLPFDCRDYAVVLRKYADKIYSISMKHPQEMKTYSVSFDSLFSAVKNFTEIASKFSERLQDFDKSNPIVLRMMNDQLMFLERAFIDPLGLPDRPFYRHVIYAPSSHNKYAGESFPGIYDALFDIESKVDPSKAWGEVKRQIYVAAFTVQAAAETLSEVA

Data set [21] has as its system Muscle tissue. Nature of the data set: Biodistribution in muscle of C.B.-17/Icr +/+ Jcl mouse xenografted with human LNCAP and PC3 cells at 25.9 MBq, iv after 6 hrs. The data set is classed as ADME, organism-based. The conditions noted are these: in vivo. In short, it runs like this:
as §2

For the compound `O=C(O)CC[C@H](NC(=O)N[C@@H](CSC1CC(=O)N(CCCC[C@H](NC(=O)CNC(=O)c2cccc([125I])c2)C(=O)O)C1=O)C(=O)O)C(=O)O` (stereo partly specified), the Ratio in data set [1] is 49.4; in data set [5] it was 2.9. The Drug uptake was 1.5 % ID/g in data set [2]; 1.2 % ID/g in data set [3]; 0.2 % ID/g in data set [4]; “Active” in [7]; 2.7 % ID/g in data set [8]; “Not Active” in [10]. The Drug uptake is reported as 16.1 % ID/g in data set [11]; 22.5 % ID/g in [12]; 16.5 % ID/g in data set [14]; 2.1 % ID/g in data set [16]; 1.4 % ID/g in [17]; 0.5 % ID/g in [18]. Further, the Drug uptake stood at 0.9 % ID/g in [19] and 0.1 % ID/g in data set [21]. In addition, the Kp – broadly, the ratio of the level in a tissue or fluid to that in plasma or blood – at 0.5 h in data set [6] is 0.7. For the same compound, the Stability entry in data set [9] is given as “Unstable”. The log distribution coefficient (logD) (as a rule, lipophilicity at a set pH, counting ionised and neutral species) in data set [13] was -1.97. Moreover, in data set [15], the partition ratio (Kp) at 1 h turned out to be 6.9. For the same compound, in [20], the dissociation constant (Kd) (usually the concentration at which binding is half-saturated) amounted to 7.8 nM.
